ChEMBL document CHEMBL1126561, “Synthesis and biological evaluation of N4-substituted imidazo- and v-triazolo[4,5-d]pyridazine nucleosides” (J Med Chem, 1993)
In brackets after ≈: the same amount, converted by molar mass.

Columns and labels:
L1210 (1565) [1] = test: Compound was tested in vitro for growth inhibitory activity against murine L1210 leukemia cell line; type: functional; settings: Mus musculus, read-out: ID50 (the source's name)
Outline: (§1)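 Murine L1210 cells in RPMI-1640 with 10% heat-inactivated FBS and mercaptoethanol, seeded at 1 × 10³ cells/well on day 0. Graded analogue (12 concentrations) added day 1, then 3 days at 37 °C. MTT 4 h, formazan dissolved in acidic isopropanol, absorbance read. ID50 from curve fit, eight determinations per concentration.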

B16 [2] = test: Compound was tested in vitro for growth inhibitory activity against murine B16 melanoma cell line; type: functional; settings: Mus musculus, read-out: ID50 (the source's name)
Outline: as §1, with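 “B16 melanoma cells” for “Murine L1210 cells”, “with 15%” for “with 10%”, “and antibiotics,” for “and mercaptoethanol,”, “at 2-3” for “at 1”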

B16 [3] = test: Tested in vitro inhibitory activity against murine B16 melanoma cells line; type: functional; settings: Mus musculus, read-out: ID50 (the source's name)
Outline: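 B16 cells maintained in RPMI-1640 with 15% heat-inactivated FBS and antibiotics (doubling time 21 h); 2-3 × 10^3 cells seeded day 0, graded analogue concentrations added day 1, 3 days at 37 °C. MTT 4 h, formazan solubilized in acidic isopropanol, absorbance read; ID50 from curve fit of 12 concentrations, eight determinations each.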

L1210 (1565) [4] = test: Tested in vitro inhibitory activity against murine L 1210 leukemia cells line; type: functional; settings: Mus musculus, read-out: ID50 (the source's name)
Outline: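 L1210 cells in RPMI-1640 with 10% heat-inactivated FBS plus mercaptoethanol (doubling time 12 h); 1 × 10^3 cells seeded day 0, graded analogue concentrations added day 1, cultured 3 days at 37 °C. Growth read by MTT reduction (4 h), formazan in acidic isopropanol; ID50 fitted from 12 concentrations × eight determinations.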

[5] = target: T1, Adenosine deaminase (Bos taurus) (UniProt P56658); test: Tested for inhibition against calf intestinal mucosa adenosine deaminase (ADA); type: tissue-based; settings: concentration not given here
T1 sequence (whole entry): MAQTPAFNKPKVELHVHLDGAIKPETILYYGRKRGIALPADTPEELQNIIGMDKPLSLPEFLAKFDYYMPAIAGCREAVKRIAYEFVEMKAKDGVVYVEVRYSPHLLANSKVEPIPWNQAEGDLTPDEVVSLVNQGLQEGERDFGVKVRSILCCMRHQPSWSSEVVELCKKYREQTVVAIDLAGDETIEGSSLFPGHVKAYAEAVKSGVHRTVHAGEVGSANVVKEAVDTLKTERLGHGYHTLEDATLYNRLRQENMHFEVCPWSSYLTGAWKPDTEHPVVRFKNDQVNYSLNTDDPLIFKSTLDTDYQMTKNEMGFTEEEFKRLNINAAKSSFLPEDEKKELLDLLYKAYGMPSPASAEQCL
Outline: (§2)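 Calf intestinal mucosa ADA (0.003 unit) in 1 mL of 50 mM potassium phosphate, pH 7.4, at 30 °C. Substrate was 25 μM adenosine, about Km. Analogue tested at 100 μM, reported as percent inhibition.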

[6] = target: T1, Adenosine deaminase (Bos taurus); test: Tested for percentage inhibition against adenosine deaminase at the concentration 100 uM; outline: as §2
Homo sapiens [7] = species on record: Homo sapiens; test: Compound was tested for the inhibition of adenosine transport into human erythrocytes; type: functional
Outline: (§3)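 Inhibitor-stop assay of human erythrocytes (10% suspension, v/v) at room temperature. Analogue (up to 10 μM) was preincubated with triplicate cell aliquots for 10 min, then [8-¹⁴C]adenosine was added (final 10 μM). Uptake was stopped after 0.5 s with ice-cold 750 μM dilazep and centrifugation through oil. Cell radioactivity was counted, corrected for extracellular trapping.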

B16 [8] = test: Compound was tested in vitro for growth inhibitory activity against B16 melanoma cell line; type: functional; settings: Mus musculus, read-out: ID50 (the source's name)
Outline: as §1, with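 “B16 melanoma cells” for “Murine L1210 cells”, “with 15%” for “with 10%”, “and antibiotics,” for “and mercaptoethanol,”, “at 2-3” for “at 1”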

Homo sapiens [9] = species on record: Homo sapiens; test: Evaluated for inhibition of adenosine accumulation in human erythrocytes at the concentration of 10 uM of compound; type: functional; outline: as §3

CN(Cc1cnc2nc(N)nc(N)c2n1)c1ccc(C(=O)N[C@@H](CCC(=O)O)C(=O)O)cc1 [METHOTREXATE]
IC50 (L1210 (1565) [1]): < 0.1 µg/mL | IC50 (B16 [2]): < 0.1 µg/mL

Nc1ccn([C@@H]2O[C@H](CO)[C@@H](O)[C@@H]2O)c(=O)n1 [CYTARABINE]
IC50 (B16 [3]): < 0.1 µg/mL | IC50 (L1210 (1565) [4]): < 0.1 µg/mL

Nc1nncc2c1nnn2C1O[C@H](CO)[C@@H](O)[C@H]1O (stereo partly specified)
inhibition [5]: 7%

Nc1nncc2c1ncn2[C@@H]1O[C@H](CO)[C@@H](O)[C@H]1O
inhibition [6]: 15%

O=c1[nH]cc(F)c(=O)[nH]1 [FLUOROURACIL]
IC50 (B16 [3]): < 0.1 µg/mL | IC50 (L1210 (1565) [4]): < 0.1 µg/mL

OC[C@H]1OC(n2nnc3c(NCc4ccccc4)nncc32)[C@H](O)[C@@H]1O (stereo partly specified)
Inhibition (Homo sapiens [7]): 34% | IC50 (B16 [8]): 35.8 µg/mL (≈ 99.9 µM)

OC[C@H]1OC(n2cnc3c(NCc4ccccc4)nncc32)[C@H](O)[C@@H]1O (stereo partly specified)
Inhibition (Homo sapiens [9]): 45%
